Test [1] concerns MCF7. Description: Antiproliferative activity against MCF7 cells […] after 48 hrs. As to conditions: Homo sapiens; for IC50: MCF7, 48 h. Format: functional. The essentials: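 MCF-7 cells were trypsinized (0.05% trypsin–EDTA), plated at 10⁴ cells/well in MEM at pH 7.4, and left to attach for 24 h at 37 °C under CO₂. Compounds in ethanol/DMSO were added and incubated 48 h. Cells were fixed with cold 10% TCA for 1 h at 4 °C, stained with 0.4% SRB in 1% acetic acid for 30 min, and the stain was extracted with Tris base at pH 10.5. OD was read at 560 nm.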

For test [2], the target named is T1, Estrogen receptor (Rattus norvegicus) (UniProt P06211).
T1 sequence (whole entry): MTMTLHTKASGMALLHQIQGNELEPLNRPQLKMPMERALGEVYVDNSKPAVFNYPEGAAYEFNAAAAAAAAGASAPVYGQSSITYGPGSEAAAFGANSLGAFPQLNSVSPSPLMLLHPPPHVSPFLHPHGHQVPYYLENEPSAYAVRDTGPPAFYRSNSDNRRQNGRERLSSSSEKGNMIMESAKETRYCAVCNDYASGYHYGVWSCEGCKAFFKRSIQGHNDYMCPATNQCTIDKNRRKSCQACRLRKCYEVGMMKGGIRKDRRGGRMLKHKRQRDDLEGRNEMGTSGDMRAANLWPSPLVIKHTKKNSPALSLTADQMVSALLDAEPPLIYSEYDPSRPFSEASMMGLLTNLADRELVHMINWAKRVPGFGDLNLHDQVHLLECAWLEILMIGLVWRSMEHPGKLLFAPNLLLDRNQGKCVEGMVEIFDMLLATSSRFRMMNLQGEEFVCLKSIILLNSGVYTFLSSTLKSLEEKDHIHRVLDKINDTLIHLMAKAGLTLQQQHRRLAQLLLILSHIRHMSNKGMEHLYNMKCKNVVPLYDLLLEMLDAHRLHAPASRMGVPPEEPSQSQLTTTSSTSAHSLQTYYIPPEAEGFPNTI
Description: Displacement of [3H]estradiol from ER in rat uterus […] relative to estradiol. A general note: Displacement assays read how much labelled ligand stays bound in the presence of the test substance.

Test [3] relates to Rattus norvegicus. Description: Antagonist activity at ER receptor assessed as inhibition of 17-alpha-ethynylestradiol-induced increase in uterine weight of Sprague-Dawley rat at 10 mg/kg/day, po. Particulars: for inhibition in vivo at 10 mg/kg/day: Rattus norvegicus, Sprague-Dawley. Format: functional. In short, it runs like this: (§1)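 Oral dosing was given alongside 17α-ethynylestradiol (0.02 mg/kg) in rats, with vehicle and EE-alone groups. Fresh uterine weight was expressed as percent of the EE-alone group. Values are means ± SEM of at least six animals per group. Significance was tested against the corresponding EE-alone group (P<0.05, P<0.01).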

Test [4] concerns Rattus norvegicus. In words: Agonist activity at ER receptor assessed as increase in uterine weight of Sprague-Dawley rat at 10 mg/kg/day, po. Format: functional. In short, it runs like this:
(§2)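 Immature female rats were dosed orally once daily on days 28–30 of age, with a vehicle-only control group. At autopsy on day 31, 24 h after the last dose, a vaginal smear was taken and the uterus was excised, blotted and weighed fresh. Agonism was judged by uterine weight gain, vaginal opening and cornification versus vehicle. Values are means ± SEM, n≥6 per group.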

Test [5] relates to Rattus norvegicus. Description: Agonist activity at ER receptor assessed as increase in uterine weight of Sprague-Dawley rat at 10 mg/kg/day, po relative to control. Format: functional. In short, it runs like this:
as §2

The test system of test [6] is Rattus norvegicus. Description: Activity at ER receptor assessed as additive effect on 17-alpha-ethynylestradiol-induced increase in uterine weight of Sprague-Dawley rat at 10 mg/kg/day, po. Format: functional. The essentials:
as §1

Test [7] concerns Rattus norvegicus. In words: Antagonist activity at ER receptor assessed as increase in uterine weight in Sprague-Dawley rat at 0.02 mg/kg/day, po. Format: functional.
The subject of test [8] is Rattus norvegicus. Description: Agonist activity at ER receptor assessed as increase in uterine weight in Sprague-Dawley rat at 0.02 mg/kg/day, po. Format: functional. The essentials:
as §2

Test [9] deals with Rattus norvegicus. In words: Agonist activity at ER receptor assessed as increase in uterine weight of Sprague-Dawley rat at 0.02 mg/kg/day, po relative to control. Format: functional. In short, it runs like this: as §2
Test [10] concerns Rattus norvegicus. Description: Antagonist activity at ER receptor assessed as inhibition of increase in uterine weight of Sprague-Dawley rat at 10 mg/kg/day, po relative to 17-alpha-ethynylestradiol. Format: functional. Also noted: scale not given: the % may be the effect or the level left. In short, it runs like this:
as §1

For test [11], the system named is MCF7. Description: Antiproliferative activity against MCF7 cells at 3 mg/kg/day after 48 hrs. Particulars: Homo sapiens, MCF7, 48 h.
Test [12] relates to Rattus norvegicus. In words: Antagonist activity at ER receptor assessed as inhibition of increase in uterine weight of Sprague-Dawley rat at 3 mg/kg/day, po relative to 17-alpha-ethynylestradiol. Format: functional. Also noted: scale not given: the % may be the effect or the level left. The essentials:
as §1

Test [13] has as its system Rattus norvegicus. Description: Agonist activity at ER receptor assessed as increase in uterine weight of Sprague-Dawley rat at 3 mg/kg/day, po. Format: functional. In short, it runs like this:
as §2

Test [14] has as its system Rattus norvegicus. Description: Agonist activity at ER receptor assessed as increase in uterine weight of Sprague-Dawley rat at 3 mg/kg/day, po relative to control. Format: functional. In short, it runs like this:
as §2

The test system of test [15] is Rattus norvegicus. In words: Antagonist activity at ER receptor assessed as inhibition of 17-alpha-ethynylestradiol-induced increase in uterine weight of Sprague-Dawley rat at 3 mg/kg/day, po. Format: functional. The essentials:
as §1

The source made the active and inactive calls. The rule behind the calls is not given here.

As for `COc1ccc(C(=C2CC(c3ccc(OCCN(C)C)cc3)Oc3cc(OC)ccc32)c2ccc(OC)cc2)cc1` (centres undefined), the result in the test on MCF7 [1] was inactive. The RBA in [2] was below 0.001%.

In the case of `COc1ccc(C(=C2CC(c3ccc(OCCN4CCCCC4)cc3)Oc3cc(OC)ccc32)c2ccc(OC)cc2)cc1` (centres undefined), it took 6.68 µM to reach half-maximal inhibition in the test on MCF7 [1] (IC50). Besides, the Activity in the test on Rattus norvegicus [3] is 81.7 mg; in the test on Rattus norvegicus [4], 52.5 mg; in the test with Rattus norvegicus [5], 168%. Moreover, in the test on Rattus norvegicus [3], the inhibition in vivo – broadly, how much of the control response was suppressed – at 10 mg/kg/day turned out to be 26%. In test [2], this molecule registered an RBA below 0.001%.

For the molecule `COc1ccc(/C=C2\CC(c3ccc(O)cc3)Oc3cc(OC)ccc32)cc1` (centres undefined), the midpoint of inhibition with MCF7 [1], the IC50, lay at 8.77 µM. The Activity in the test on Rattus norvegicus [6] is given as 88.33 mg; in the test with Rattus norvegicus [3], 88.33 mg; with Rattus norvegicus [4] it was 17.33 mg; in the test with Rattus norvegicus [5], 24%. The molecule also gave an RBA in test [2] of 0.013%.

`COc1ccc(/C=C2\CC(c3ccc(OCCN4CCCCC4)cc3)Oc3cc(OC)ccc32)cc1` (centres undefined): 4.39 µM corresponded to half-maximal inhibition with MCF7 [1] (IC50). Also, the Activity in the test on Rattus norvegicus [3] turned out to be 104.4 mg; in the test with Rattus norvegicus [4] it was 24.63 mg; in the test on Rattus norvegicus [5], 54%. Moreover, the inhibition in vivo at 10 mg/kg/day in the test with Rattus norvegicus [3] is 4%. Besides, the RBA in [2] came to 0.095%.

Consider `C#C[C@]1(O)CC[C@H]2[C@@H]3CCc4cc(O)ccc4[C@H]3CC[C@@]21C` [ETHINYL ESTRADIOL], for which the Activity in the test with Rattus norvegicus [7] is recorded as 66.35 mg; in the test on Rattus norvegicus [8] it was 66.35 mg; in the test with Rattus norvegicus [9], 464%.

Take `COc1ccc(C(=C2CC(c3ccc(O)cc3)Oc3cc(OC)ccc32)c2ccc(OC)cc2)cc1` (centres undefined): in the test on MCF7 [1], the outcome was inactive. In addition, the figures for the Activity with Rattus norvegicus [3], in the test with Rattus norvegicus [4] and in the test with Rattus norvegicus [5] were 70.33 mg, 26 mg and 86%, respectively. Further, the inhibition in vivo at 10 mg/kg/day with Rattus norvegicus [3] stood at 17%. Moreover, the RBA in [2] came to 0.097%.

In the case of `COc1ccc(/C=C2\CC(c3ccc(OCCN(C)C)cc3)Oc3cc(OC)ccc32)cc1` (centres undefined), 2 µM corresponded to half-maximal inhibition with MCF7 [1] (IC50). Also, the Activity in the test with Rattus norvegicus [3] was found to be 85.4 mg; in the test with Rattus norvegicus [4], 46.3 mg; with Rattus norvegicus [5] it was 189%. Further, the inhibition in vivo at 10 mg/kg/day with Rattus norvegicus [3] worked out at 21%. In addition, in test [2], the RBA was found to be 0.006%.

For the molecule `COc1ccc2c(c1)OC(c1ccc(O)cc1)C/C2=C\c1ccc(OCc2ccccc2)cc1` (centres undefined), the Activity in the test on Rattus norvegicus [10] turned out to be 29%; in the test with Rattus norvegicus [3] it was 46.33 mg; with Rattus norvegicus [4], 38.3 mg; with Rattus norvegicus [5], 153%. Further, the result with MCF7 [1] was inactive. Besides, in the test on Rattus norvegicus [3], the inhibition in vivo at 10 mg/kg/day was found to be 29%. This molecule registered an RBA in [2] of 0.02%.

With `COc1ccc(/C=C2\CC(c3ccc(OCCN4CCCC4)cc3)Oc3cc(OC)ccc32)cc1` (centres undefined), the IC50 (in general, the concentration that gives 50% inhibition) with MCF7 [1] came out at 7.39 µM. The Activity in the test on Rattus norvegicus [3] is recorded as 92.3 mg; with Rattus norvegicus [4], 39.57 mg; in the test on Rattus norvegicus [5], 147%. Also, the inhibition in vivo at 10 mg/kg/day with Rattus norvegicus [3] came out at 15%. This molecule came in with an RBA in test [2] of 0.095%.

The molecule `CC/C(=C(\c1ccccc1)c1ccc(OCCN(C)C)cc1)c1ccccc1` [TAMOXIFEN] came in with an IC50 in the test on MCF7 [11] of 5.09 µM. Also, the Activity amounted to 49% in the test on Rattus norvegicus [12], 46.32 mg in the test on Rattus norvegicus [13], 155% in the test on Rattus norvegicus [14] and 52.3 mg with Rattus norvegicus [15]. The inhibition in vivo at 3 mg/kg/day in the test on Rattus norvegicus [15] (Rattus norvegicus, Sprague-Dawley) worked out at 49%.

Values taken from ChEMBL document CHEMBL1139744, “Rapid synthesis of 4-benzylidene and 4-[bis-(4-methoxyphenyl)-methylene-2-substituted phenyl-benzopyrans as potential selective estrogen receptor modulators (SERMs) using McMurry coupling reaction” (Bioorg Med Chem Lett, 2006).
